Our source for the Emax, Activity and pD2 values is ChEMBL document CHEMBL1158354, “Condensed 1,4-dihydropyridines with various esters and their calcium channel antagonist activities” (2009).

The species entered for experiment [1] is Oryctolagus cuniculus. The experiment in a line: (§1) Antagonist activity at voltage dependent L-type calcium channel in New Zealand white rabbit sigmoid colon circular smooth muscle strip assessed as relaxation response relative to papaverine. The format is functional.
The species named for experiment [2] is Oryctolagus cuniculus. The experiment in a line: (§2) Antagonist activity at voltage dependent L-type calcium channel in New Zealand white rabbit sigmoid colon circular smooth muscle strip assessed as relaxation response. The format is functional. In short, it runs like this:
(§3)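 Strips held at 1 g basal tension and equilibrated 60 min in Ca2+-free KHS, with the solution changed every 15 min. Strips were then placed in Ca2+-free, 80 mM K+ solution and contracted by cumulative Ca2+ (2.5, 5, 10 mM). At the contraction plateau, compounds were added cumulatively (10^-8–10^-4 M). Emax and pD2 (−log EC50) were derived from concentration–relaxation curves, n = 6.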

For experiment [3], the species on record is Oryctolagus cuniculus. The experiment in a line: (§4) Antagonist activity at voltage dependent L-type calcium channel in New Zealand white rabbit sigmoid colon circular smooth muscle strip assessed as induction of relaxation response in presence of Ca2+-activated potassium channel blocker tetraethylammonium. It is filed as functional.
Experiment [4] is described as follows: as §1. The format is functional. Particulars: Oryctolagus cuniculus.
Experiment [5] can be described thus: as §2. The format is functional, Oryctolagus cuniculus. In short, it runs like this: as §3
Experiment [6] in a line: as §4. The format is functional, Oryctolagus cuniculus. Also noted: scale not given: the % may be the effect or the level left.

Structures are written as SMILES. Activity calls are given as the source filed them. No cut-off for these calls is given here.

As usually defined, the Emax is the greatest response seen or fitted, relative to the assay's reference. For the compound `CC1=C(C(=O)OCC(C)C)C(c2cc(C(F)(F)F)cc(Cl)c2F)C2=C(CCC(C)(C)C2=O)N1` (stereo not drawn), the Emax result in the experiment filed under Oryctolagus cuniculus [1] is “inactive”. In the experiment listed under Oryctolagus cuniculus [2], the Activity result was “Dose-dependent effect” and the pD2 entry is “inactive”.
For `CC1=C(C(=O)OC(C)(C)C)C(c2cc(C(F)(F)F)cc(Cl)c2F)C2=C(CC(C)(C)CC2=O)N1` (stereo not drawn), in the experiment listed under Oryctolagus cuniculus [1], the Emax result is “inactive”. Also, in the experiment listed under Oryctolagus cuniculus [2], the Activity entry was “Dose-dependent effect” and the pD2 result was “inactive”.
Consider `CC1(C)CCC2=C(C1=O)C(c1cc(C(F)(F)F)cc(Cl)c1F)C1=C(COC1=O)N2` (stereo not drawn), for which the Emax result in the experiment listed under Oryctolagus cuniculus [1] was “inactive”. For the same compound, in the experiment listed under Oryctolagus cuniculus [2], the Activity entry is “Dose-dependent effect” and the pD2 entry was “inactive”. In addition, the result in the experiment listed under Oryctolagus cuniculus [3] was inactive.
For `COC(=O)C1=C(C)NC(C)=C(C(=O)OC)C1c1ccccc1[N+](=O)[O-]` [NIFEDIPINE], the Emax in experiment [4] came out at 94%. Further, the pD2 in experiment [5] is on record as 6.92. The Activity result in the experiment filed under Oryctolagus cuniculus [2] was “Dose-dependent effect”.
In the same order, the values of `COCCOC(=O)C1=C(C)NC2=C(C(=O)C(C)(C)CC2)C1c1cc(C(F)(F)F)cc(Cl)c1F` (stereo not drawn) are 43.7%, 4.89 and “Dose-dependent effect”.
On to `COC(=O)C1=C(C)NC2=C(C(=O)C(C)(C)CC2)C1c1cc(C(F)(F)F)cc(Cl)c1F` (stereo not drawn), for which the Emax in experiment [4] worked out at 17.2%. In addition, the pD2 in experiment [5] worked out at 4.94. For the same compound, the Activity result in the experiment filed under Oryctolagus cuniculus [2] was “Dose-dependent effect”; in experiment [6], 17.19%.
As to `CC1=C(C(=O)OC(C)(C)C)C(c2cc(C(F)(F)F)cc(Cl)c2F)C2=C(CCC(C)(C)C2=O)N1` (stereo not drawn), the Emax result in the experiment filed under Oryctolagus cuniculus [1] is “inactive”. In addition, in the experiment listed under Oryctolagus cuniculus [2], the Activity entry was “Dose-dependent effect” and the pD2 entry is “inactive”.
As for `C=CCOC(=O)C1=C(C)NC2=C(C(=O)C(C)(C)CC2)C1c1cc(C(F)(F)F)cc(Cl)c1F` (stereo not drawn), the Emax entry in the experiment listed under Oryctolagus cuniculus [1] is “inactive”. For the same compound, in the experiment listed under Oryctolagus cuniculus [2], the Activity entry is “Dose-dependent effect” and the pD2 entry was “inactive”.
Turning to `CC1(C)CC(=O)C2=C(C1)NC1=C(C(=O)OC1)C2c1cc(C(F)(F)F)cc(Cl)c1F` (stereo not drawn), the Emax entry in the experiment listed under Oryctolagus cuniculus [1] is “inactive”. In the experiment filed under Oryctolagus cuniculus [2], the Activity result was “Dose-dependent effect” and the pD2 entry was “inactive”.
As for `COCCOC(=O)C1=C(C)NC2=C(C(=O)CC(C)(C)C2)C1c1cc(C(F)(F)F)cc(Cl)c1F` (stereo not drawn), the Emax in experiment [4] was 45%. Besides, the pD2 in experiment [5] came to 5.11. For the same compound, in the experiment listed under Oryctolagus cuniculus [2], the Activity entry was “Dose-dependent effect”.
Turning to `CC1=C(C(=O)OCC(C)C)C(c2cc(C(F)(F)F)cc(Cl)c2F)C2=C(CC(C)(C)CC2=O)N1` (stereo not drawn), the Emax entry in the experiment listed under Oryctolagus cuniculus [1] was “inactive”. In the experiment filed under Oryctolagus cuniculus [2], the Activity result was “Dose-dependent effect” and the pD2 result is “inactive”.
For the compound `CCOC(=O)C1=C(C)NC2=C(C(=O)CC(C)(C)C2)C1c1cc(C(F)(F)F)cc(Cl)c1F` (stereo not drawn), in experiment [4], the Emax is 22.8%. Moreover, the pD2 in experiment [5] was 4.74. The Activity result in the experiment filed under Oryctolagus cuniculus [2] was “Dose-dependent effect”.
Take `C=CCOC(=O)C1=C(C)NC2=C(C(=O)CC(C)(C)C2)C1c1cc(C(F)(F)F)cc(Cl)c1F` (stereo not drawn): the Emax result in the experiment listed under Oryctolagus cuniculus [1] was “inactive”. Besides, in the experiment filed under Oryctolagus cuniculus [2], the Activity entry was “Dose-dependent effect” and the pD2 result was “inactive”.
In the case of `COC(=O)C1=C(C)NC2=C(C(=O)CC(C)(C)C2)C1c1cc(C(F)(F)F)cc(Cl)c1F` (stereo not drawn), the Emax in experiment [4] came out at 32.2%. Moreover, the pD2 in experiment [5] is recorded as 4.84. Further, the Activity result in the experiment filed under Oryctolagus cuniculus [2] was “Dose-dependent effect”.
Consider `CC1=C(C(=O)OCc2ccccc2)C(c2cc(C(F)(F)F)cc(Cl)c2F)C2=C(CC(C)(C)CC2=O)N1` (stereo not drawn), for which the Emax entry in the experiment listed under Oryctolagus cuniculus [1] is “inactive”. For the same compound, in the experiment listed under Oryctolagus cuniculus [2], the Activity result was “Dose-dependent effect” and the pD2 entry was “inactive”.
`CC1=C(C(=O)OCc2ccccc2)C(c2cc(C(F)(F)F)cc(Cl)c2F)C2=C(CCC(C)(C)C2=O)N1` (stereo not drawn): the Emax entry in the experiment filed under Oryctolagus cuniculus [1] was “inactive”. Further, in the experiment filed under Oryctolagus cuniculus [2], the Activity result is “Dose-dependent effect” and the pD2 result is “inactive”.
`CCOC(=O)C1=C(C)NC2=C(C(=O)C(C)(C)CC2)C1c1cc(C(F)(F)F)cc(Cl)c1F` (stereo not drawn): the Emax in experiment [4] was determined as 23%. Moreover, the pD2 in experiment [5] is listed as 5.06. Besides, the Activity result in the experiment listed under Oryctolagus cuniculus [2] is “Dose-dependent effect”.
